Experimental findings from ChEMBL document CHEMBL1158805, “Neurotoxic meroditerpenoids from the tropical marine brown alga Stypopodium flabelliforme” (J Nat Prod, 2005) are described below.

One series has as its system NCI-H460. In words: Cytotoxicity against human NCI-H460 cells after 48 hrs by MTT assay. The series is classed as functional. The note with it: NCI-H460, 48 h, read-out: LC50 (the source's name). In short, it runs like this:
(§1)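 Cells seeded at 6000/well in RPMI 1640 with 10% FBS. After 24 h, compound in DMSO, diluted in serum-free medium, was added (DMSO under 1% final). Viability was read by MTT reduction after 48 h, giving LC50.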
Background: Formazan colour is commonly taken as a measure of viable cells.

Series [1] in a line: Cytotoxicity against mouse Neuro2a cells after 48 hrs by MTT assay. Type of series: functional. Conditions: N2a, read-out: LC50 (the source's name); call rule not given here. Put shortly:
as §1

Series [2] is described as follows: Increase in calcium influx in Sprague-Dawley rat CGN measured every 6 seconds for 24 mins by FLIPR assay. Type of series: functional. Put shortly:
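Cerebellar granule neurons from 8-day-old Sprague-Dawley rat cerebella were used at 10-13 days in culture. Cells were loaded 1 h at 37 °C with 4 µM fluo-3 AM and 0.04% pluronic acid in Locke's buffer (pH 7.4), washed, then read by FLIPR (488 nm excitation, 500-560 nm emission). Baseline was read every 3 s for 1 min, readings stayed at 3 s for 2 min after addition, then every 6 s, 24 min total. Response was AUC (trapezoid rule); EC50 came from a logistic fit.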

In another series the test system is Artemia salina. In words: Toxicity in Artemia salina after 24 hrs. Type of series: organism-based. The note with it: in vivo. In short, it runs like this:
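About 15 hatched Artemia salina per well in roughly 5 mL of artificial seawater, with sample added in 50 µL EtOH. Held 24 h at 28 °C, then live and dead shrimp counted. Run in duplicate.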

A further series concerns Neuro2a. In words: Inhibition of voltage-gated sodium channel in mouse Neuro2a cells after 22 hrs. The series is classed as cell-based.
Series [3] in a line: Cytotoxicity against Sprague-Dawley rat CGN assessed as LDH efflux after 2 hrs. The note with it: CGN (primary cells from Sprague-Dawley rat), read-out: LC50. Put shortly: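 Primary cerebellar granule neurons from 8-day-old Sprague-Dawley rats in BME with 25 mM KCl, 10 µM cytosine arabinoside added after 18-24 h, used at 10-13 days in culture. Washed into Locke's buffer (pH 7.4, 1% DMSO) and exposed to compound (1-100 µM) for 2 h at 22 °C. LDH released to medium assayed. Logistic fit of concentration-response; triplicate, repeated twice.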

The nature of series [4]: Cytotoxicity against Sprague-Dawley rat CGN assessed as LDH efflux after 2 hrs in presence of tetrodotoxin. Type of series: ADME.

The EC50 is the concentration at which the effect is half-maximal.

Regarding `COC1=CC(C)=C2O[C@@]3(CC2(OO)C1=O)[C@@H](O)CC[C@@H]1[C@@]2(C)CC[C@H](O)C(C)(C)[C@@H]2CC[C@]13C` (stereo partly specified) [STYPOHYDROPEROXIDE], the CC50 in the series on NCI-H460 is more than 25 µM; in series [1] it was more than 21 µM.

As for `C[C@H]1CC[C@@H]2[C@@]3(C)CC[C@H](O)C(C)(C)[C@@H]3CC[C@@]2(C)[C@]12Cc1c(O)c(O)cc(C=O)c1O2`, in series [2], the concentration for a half-maximal effect (EC50) was 100 µM.

Regarding `Cc1cc(O)cc2c1O[C@]1(C)CC[C@@H]3[C@](C)(CC[C@H]4C(C)(C)[C@@H](O)CC[C@]34C)[C@H]1C2`, the CC50 with NCI-H460 was 24 µM; in series [1], 2 µM. In addition, the LC90 with Artemia salina was 24 µM. The Activity with Neuro2a worked out at 0.7 µM.

Consider `CC1=CC(=O)C2=C(C[C@H]3[C@@]4(C)CC[C@H]5C(C)(C)[C@@H](O)CC[C@@]5(C)[C@H]4CC[C@]23C)C1=O` [FLABELLINONE], for which the CC50 in the series on NCI-H460 came out at 14 µM; in series [1] it was 2 µM. Further, the Activity in the series on Neuro2a was 7 µM.

In the case of `COc1c(C)cc(O)c2c1C[C@H]1[C@@]3(C)CC[C@H]4C(C)(C)[C@@H](O)CC[C@@]4(C)[C@H]3CC[C@]21C` [FLABELLINOL], the CC50 with NCI-H460 came out at 9 µM; in series [1], 2 µM. This compound also showed an Activity in the series with Neuro2a of 2 µM.

Consider `CC1=CC(=O)C(=O)C2=C1O[C@@]1(C2)[C@@H](C)CC[C@@H]2[C@@]3(C)CC[C@H](O)C(C)(C)C3CC[C@]21C` (stereo partly specified) [STYPOLDIONE], for which the CC50 at 2 h in series [3] stood at 37.4 µM. In series [2], the concentration giving a half-maximal response (EC50) amounted to 27.8 µM. Besides, the outcome in series [4] was Active.
